PRMT1 inh – PRMT1 methyltransferase inhibitors, primary screen, biochemical, fluorescence polarization | AID 652257, 2013 | inhibition, % at 2.79 µM | hit rate 1.3% among 370,000 | Protein arginine N-methyltransferase 1 (Homo sapiens), Q99873 | recombinant PRMT1, activity-based probe fluorescence polarization;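 active means inhibition above about 21% made by adding two undisclosed values, limit read from the data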
ABHD5 PLIN5 PPI – ABHD5-PLIN5 interaction inhibitors, primary screen, cell lysate, split luciferase complementation, luminescence | Perilipin-5 (Homo sapiens) + 1-acylglycerol-3-phosphate O-acyltransferase ABHD5 (Homo … | Split G. princeps luciferase complementation, 4 h | inhibition, % at 4 µM | hit rate 0.78% among 360,000 | AID 602281, 2012;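 active means inhibition above the mean inhibition across every tested compound plus 3 SD, cut at about 22% in these data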
core dimer inh – inhibitors of HCV core protein dimerization, primary screen, biochemical, TR-FRET, high-throughput; TR-FRET GST/Flag-core106 dimerization, 1536-well; inhibition, % at 5 µM; hit rate 0.33% among 300,000;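 active means inhibition above the mean of all tested compounds plus 3 SD, set per screening campaign, cut at about 45% in these data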
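Assay system: tagged HCV core106 pair (GST and Flag); medium: KF-containing HEPES buffer, pH 7.45, DTT, CHAPS, BSA; also added: Eu donor and XL665 acceptor anti-tag antibodies; dosing: 5 µM single dose; timing: compound-protein-antibody incubation 4 h at 22.5 °C; signal: TR-FRET 671 and 617 nm emission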
A3A deaminase – APOBEC3A ssDNA deaminase inhibitors, primary screen, selectivity assay for APOBEC3G inhibitor project, biochemical, FAM/TAMRA oligo cleavage fluorescence. DNA dC->dU-editing enzyme APOBEC-3A (Homo sapiens), P31941. recombinant A3A, FAM/TAMRA ssDNA deamination fluorescence. inhibition, % at 20 µM. hit rate 0.41% among 330,000. AID 493011, 2011;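 active means at least 40% inhibition at 20 µM here, with at most 30% in a related deaminase screen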
NS3 helicase inh – inhibitors of HCV NS3 helicase, primary screen, biochemical, Cy5 molecular beacon fluorescence; inhibition, % at 10.9 µM; hit rate 0.56% among 290,000; NS3 helicase DNA unwinding; Hepatitis C virus NS3 helicase;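 active means inhibition above the mean of all tested compounds plus 3 SD, set per campaign, cut at about 35% in these data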
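System: Hepatitis C virus NS3 helicase domain fragment enzyme | Reagent: Annealed dual-labelled DNA beacon duplex, ATP-started | Compound dosing: 10.9 µM single point, 0.8% DMSO | Incubation: 1 h reaction at 25 °C, ATP-initiated | Technique: Cy5 fluorescence | Evaluation: Percent inhibition from t60/t0 fluorescence ratio | Benchmarks: Low DMSO, high thioflavine S at 110 µM | Replication: Singlicate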
APOBEC3G inh – APOBEC3G DNA deaminase inhibitors, primary screen, biochemical, fluorescence, single-stranded DNA substrate, uHTS. hit rate 0.28% among 330,000. recombinant A3G, ssDNA deamination FAM/TAMRA fluorescence. inhibition, % at 20 µM. DNA dC->dU-editing enzyme APOBEC-3G (Homo sapiens), Q9HC16. AID 493012, 2011;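 active means inhibition of at least 40% at 20 µM, with no more than 30% in the related APOBEC3A deaminase screen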
PRMT1 inh conf – PRMT1 methyltransferase inhibitors, confirmation, biochemical, fluorescence polarization, triplicate | AID 687036, 2013 | recombinant His-PRMT1, activity-based probe fluorescence polarization | shares compounds with PRMT1 inh | hit rate 42% among 3,300 | inhibition, % at 2.79 µM;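 active means mean inhibition across replicates above the hit cutoff derived for the earlier primary screen, cut at about 22% in these data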
Each line names hits and unclear results; the compound was inactive in the other large screens (follow-up assays come after a bar, where shown). An excerpt weighted towards active compounds, which were near 2.9% of everything screened.

CN(N=Nc1nc[nH]c1C(=O)NN)C1CCCCC1	none (no result: core dimer inh, A3A deaminase, NS3 helicase inh, APOBEC3G inh)
Cc1ccccc1NC(=O)c1sc2nc3c(c(-c4ccco4)c2c1N)CCC3	PRMT1 inh 44.0 | PRMT1 inh conf inactive
C=CCCC1(C)C(=O)N(c2ccccc2)c2ccccc21 (centres undefined)	none
Cc1ccc(CNC(=O)COC(=O)c2cccc(S(=O)(=O)N3CCCCC3)c2)cc1	PRMT1 inh 86.4 (no result: core dimer inh, NS3 helicase inh) | PRMT1 inh conf inactive
CC(=Nc1ccc(Br)cc1)c1sc2ccccc2c1O	PRMT1 inh 28 | PRMT1 inh conf inactive
O=[N+]([O-])c1cc2c(cc1/C=N/NS(=O)(=O)c1ccc(Br)cc1)OCO2	PRMT1 inh 34 | PRMT1 inh conf inactive
O=c1sc2ccccc2c(=O)n1Cc1ccccc1F	none
CCOC(=O)CSc1nc2c(sc(=S)n2-c2ccc(CC)cc2)c(=O)[nH]1	none
COc1cccc2c1C(=O)c1c(O)c3c(c(O)c1C2=O)C[C@@](O)(C(C)=O)C[C@@H]3O[C@H]1C[C@H](N)[C@H](O)[C@H](C)O1	PRMT1 inh 162.5 (no result: core dimer inh, A3A deaminase, APOBEC3G inh) | PRMT1 inh conf 168.9
O=[N+]([O-])c1ccccc1/C=C/C=N/n1c(-c2ccco2)n[nH]c1=S	none
COCCN(C(=O)c1snc(C(N)=O)c1N)C(C(=O)NC1CCCCC1)c1ccc(F)cc1 (centres undefined)	none
Cc1ccsc1/C=N/n1c(-c2ccccc2)n[nH]c1=S	none
O=S1(=O)c2c(NCc3ccco3)cccc2Oc2ccccc2CN1Cc1cn(Cc2ccccc2C(F)(F)F)nn1	none (no result: ABHD5 PLIN5 PPI, core dimer inh, A3A deaminase, NS3 helicase inh, APOBEC3G inh)
O=C(CSc1nc2c(sc3ccccc32)c(=O)n1CCCN1CCCC1)NCc1ccco1	PRMT1 inh 27 | PRMT1 inh conf inactive
COCCN=C1Sc2nc3c(C)cccc3cc2CN1Cc1ccco1	PRMT1 inh 29 | PRMT1 inh conf inactive
C=C1c2cccc(O)c2C(=O)C2C(=O)[C@]3(O)C(=O)C(C(N)=O)C(=O)[C@@H](N(C)C)[C@@H]3[C@@H](O)[C@H]12 (some centres undefined)	PRMT1 inh 61.5 (no result: core dimer inh, NS3 helicase inh) | PRMT1 inh conf 22.5
CC(C)NC(=O)CN1CCN(C(c2cc3ccccc3o2)c2nnnn2C(C)(C)C)CC1 (centres undefined)	none (no result: core dimer inh, A3A deaminase, NS3 helicase inh, APOBEC3G inh)
Fc1cccc(Cn2ccc3ccc(-c4ccc5ccn(Cc6ccccc6)c5c4)cc32)c1	none (no result: ABHD5 PLIN5 PPI, core dimer inh, A3A deaminase, NS3 helicase inh, APOBEC3G inh)
NS(=O)(=O)c1cccc2c1c([N+](=O)[O-])cc1nc(O)c(O)nc12	PRMT1 inh 26 (no result: NS3 helicase inh) | PRMT1 inh conf 27
CC(=O)C1=C(C)N(Cc2ccc(Br)cc2)C(=S)NC1c1ccc(F)cc1 (centres undefined)	none (no result: ABHD5 PLIN5 PPI, core dimer inh, A3A deaminase, NS3 helicase inh, APOBEC3G inh)
Cc1ccc(CNC(=O)COc2ccc(C)nc2[N+](=O)[O-])cc1	none
Cc1cccc(-c2n[nH]c(=S)n2/N=C/C=C/c2ccco2)c1	PRMT1 inh 46.2 | PRMT1 inh conf inactive
S=c1[nH]c(-c2ccc(Cl)cc2)cs1	PRMT1 inh 31 | PRMT1 inh conf 54
[N-]=C=C1C(=S)NC(=O)[C@H]([n+]2ccccc2)[C@H]1c1ccc(Cl)cc1	PRMT1 inh 25.4 | PRMT1 inh conf 31.6
COc1ccc(N2C[C@@]3(O)CC[C@@H](O)[C@@H](OC)[C@@H]3[C@@](C)(O)[C@@H]2CC=C(C)C)cc1	none (no result: ABHD5 PLIN5 PPI, core dimer inh, A3A deaminase, NS3 helicase inh, APOBEC3G inh)
CC(C)CCCN1C(N(C)C)=NC[C@@H]1Cc1ccccc1	none (no result: NS3 helicase inh)
CC(C)NC(=O)N(C)C[C@H]1OCc2cn(nn2)CCCC(=O)N([C@H](C)CO)C[C@@H]1C	none (no result: ABHD5 PLIN5 PPI, core dimer inh, A3A deaminase, NS3 helicase inh, APOBEC3G inh)
